{
  "source": "ChEMBL document CHEMBL1126217",
  "about": "“Side-chain derivatives of biologically active nucleosides. 1. Side-chain analogs of 3'-azido-3'-deoxythymidine (AZT)” (J Med Chem, 1992)",
  "key": {"Vaccinia virus [1]": {"system": "Vaccinia virus", "test": "Inhibitory activity against Vaccinia virus(VV)at a concentration 400 ug/mL; not effective", "assay_type": "functional, organism-based", "conditions": "Orthopoxvirus vaccinia"}, "[2]": {"system": "Human immunodeficiency virus", "test": "Compound was evaluated for the cytotoxic concentration against HIV", "assay_type": "functional", "conditions": "Human immunodeficiency virus 1", "outline": "(§1)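 Infected cells mixed with serial compound dilutions (tested up to 200 μg/mL) and incubated 5 days at 37 °C. Viable cells counted microscopically in a hematocytometer by trypan blue exclusion to give 50% effective and cytotoxic concentrations.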"}, "[3]": {"test": "Inhibitory activity against herpes simplex virus type-1 (HSV-1) at a concentration 400 ug/mL; not effective", "assay_type": "functional, organism-based", "conditions": "Human alphaherpesvirus 1"}, "Human alphaherpesvirus 2 [4]": {"system": "Human alphaherpesvirus 2", "test": "Inhibitory activity against herpes simplex virus type-2 (HSV-2) at a concentration 400 ug/mL; not effective", "assay_type": "functional, organism-based"}, "Vaccinia virus [5]": {"system": "Vaccinia virus", "test": "Inhibitory activity against Vaccinia virus(VV) at a concentration 400 ug/mL; not effective", "assay_type": "functional, organism-based", "conditions": "Orthopoxvirus vaccinia"}, "MT4": {"system": "MT4", "test": "Inhibitory activity toward HIV replication in MT-4 cells", "assay_type": "functional, cell-based", "conditions": "Homo sapiens", "outline": "as §1"}, "Human alphaherpesvirus 2 [6]": {"system": "Human alphaherpesvirus 2", "test": "Inhibitory activity towards herpes simplex virus type-2 (HSV-2)"}, "Human alphaherpesvirus 1": {"system": "Human alphaherpesvirus 1", "test": "Inhibitory activity towards herpes simplex virus type-1 (HSV-1)"}, "[7]": {"system": "Vesicular stomatitis virus", "test": "Inhibitory activity towards Vesicular stomatitis virus(VSV)", "assay_type": "functional"}, "Vaccinia virus [8]": {"system": "Vaccinia virus", "test": "Inhibitory activity towards Vaccinia virus(VV)", "assay_type": "functional", "conditions": "Orthopoxvirus vaccinia"}},
  "note": "The source made the active and inactive calls. The calls are words filed in the database; no cut-off is given here.",
  "data": [
    {"smiles": "Cc1cn(C2CC(N=[N+]=[N-])C([C@H](O)CO)O2)c(=O)[nH]c1=O", "note": "(some centres not stated)", "values": [
      {"measurement": "CC50", "setting": "Vaccinia virus [1]", "result": "inactive"},
      {"measurement": "CC50", "setting": "[2]", "result": "> 200", "unit": "µg/mL"},
      {"measurement": "HSV-1 inhibitory activity", "setting": "[3]", "result": "inactive"},
      {"measurement": "CC50", "setting": "Human alphaherpesvirus 2 [4]", "result": "inactive"}
    ]},
    {"smiles": "Cc1cn(C2CC(N=[N+]=[N-])C([C@H](C)O)O2)c(=O)[nH]c1=O", "note": "(some centres not stated)", "values": [
      {"measurement": "CC50", "setting": "Vaccinia virus [1]", "result": "inactive"},
      {"measurement": "CC50", "setting": "[2]", "result": "> 200", "unit": "µg/mL"},
      {"measurement": "HSV-1 inhibitory activity", "setting": "[3]", "result": "inactive"},
      {"measurement": "CC50", "setting": "Human alphaherpesvirus 2 [4]", "result": "inactive"}
    ]},
    {"smiles": "Cc1cn(C2CC(N=[N+]=[N-])C(CCO)O2)c(=O)[nH]c1=O", "note": "(configuration not stated)", "values": [
      {"measurement": "CC50", "setting": "[2]", "result": 200, "unit": "µg/mL"},
      {"measurement": "CC50", "setting": "Vaccinia virus [5]", "result": "inactive"},
      {"measurement": "HSV-1 inhibitory activity", "setting": "[3]", "result": "inactive"},
      {"measurement": "CC50", "setting": "Human alphaherpesvirus 2 [4]", "result": "inactive"}
    ]},
    {"smiles": "Cc1cn(C2CC(N=[N+]=[N-])C([C@@H](O)CO)O2)c(=O)[nH]c1=O", "note": "(some centres not stated)", "values": [
      {"measurement": "CC50", "setting": "Vaccinia virus [1]", "result": "inactive"},
      {"measurement": "CC50", "setting": "[2]", "result": 17.7, "unit": "µg/mL"},
      {"measurement": "HSV-1 inhibitory activity", "setting": "[3]", "result": "inactive"},
      {"measurement": "CC50", "setting": "Human alphaherpesvirus 2 [4]", "result": "inactive"}
    ]},
    {"smiles": "Cc1cn([C@H]2C[C@H](N=[N+]=[N-])[C@@H](CO)O2)c(=O)[nH]c1=O", "note": "[ZIDOVUDINE]", "values": [
      {"measurement": "EC50", "setting": "MT4", "result": 2, "unit": "ng/mL"}
    ]},
    {"smiles": "Cc1cn(C2CC(N=[N+]=[N-])C([C@@H](C)O)O2)c(=O)[nH]c1=O", "note": "(some centres not stated)", "values": [
      {"measurement": "CC50", "setting": "Human alphaherpesvirus 2 [6]", "result": 300, "unit": "µg/mL"},
      {"measurement": "CC50", "setting": "Human alphaherpesvirus 1", "result": 150, "unit": "µg/mL"},
      {"measurement": "CC50", "setting": "[2]", "result": "> 200", "unit": "µg/mL"},
      {"measurement": "CC50", "setting": "[7]", "result": "> 400", "unit": "µg/mL"},
      {"measurement": "CC50", "setting": "Vaccinia virus [8]", "result": 300, "unit": "µg/mL"}
    ]}
  ]
}
